Laboratory results published in PubChem BioAssay AID651950 (The Scripps Research Institute Molecular Screening Center, 2012).
Values without a mark were called inactive. Active and inactive are the calls of the source. How the calls were made is not given here.

Assay: Hsp70 transcriptional activators, SAR follow-up, cell-based, HeLa, Hsp70 promoter luciferase, luminescence (AID 651950)
Settings: HeLa hsp70.1pr-luc reporter; at 99 µM (top of the series)
Procedure, shortened: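 detection: luciferase luminescence; read-out: % activation relative to DMSO and MG132 controls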

Question: Which activation does the source give for `O=[N+]([O-])c1c(Nc2ccc(Cl)cc2)cc(Cl)c2nonc12` here?
Answer: -0.9% (active)

Question: With `COc1cccc(N2C(=O)NC(=O)/C(=C/C=C/c3ccccc3[N+](=O)[O-])C2=O)c1` as the compound, how does the activation read?
Answer: -1.6%

Question: Which activation does the source give for `O=c1c([N+](=O)[O-])c(Cl)c2ccccc2n1Cc1ccccc1` here?
Answer: -0.4%

Question: Which activation does the source give for `O=C1NC(=O)N(c2cccc(Cl)c2)C(=O)/C1=C\C=C\c1ccccc1` here?
Answer: -0.7% (active)

Question: With `COc1cc(C(=O)/C(=C/c2cccnc2)c2nc3ccccc3o2)cc(OC)c1OC` as the compound, how does the activation read?
Answer: -1.5%

Question: Which activation does the source give for `O=C1NC(=O)N(c2cccc(Br)c2)C(=O)/C1=C/C=C/c1ccccc1` here?
Answer: -0.8% (active)

Question: For `O=C1/C(=C/c2ccncc2)CCC/C1=C\c1ccncc1`, which activation is on record?
Answer: -1.1% (active)
